Source: paper PMC3873039 (Anti-Cancer Agents in Medicinal Chemistry, 2013)

What was measured:
CCRF-CEM [1] = test: CellTiter-Glo luminescent cell viability assay; type: cell-based, human; details: 24 h, doses 0, 2, 10, 50, 250, 500 µM, p<0.05
Method in brief: (§1)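 Cells grown in RPMI 1640 with 10% FBS, 1.5 mM L-glutamine and penicillin/streptomycin at 37 °C, 5% CO2. Seeded at 2.5 x 10³ cells/well and exposed 24 h to ethanol-dissolved test compound (0, 2, 10, 50, 250, 500 µM) with 0.1% ethanol vehicle. ATP luminescence normalized to vehicle (100%). IC50 taken from linear regression. Lowest significant dose set by one-way ANOVA/Tukey, p<0.05. Triplicates, three independent experiments.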

MOLT-3 = test: CellTiter-Glo luminescent cell viability assay; type: cell-based, human; details: MOLT-3, 24 h, doses 0, 2, 10, 50, 250, 500 µM, p<0.05
Method in brief: as §1

HL60 [2] = test: CellTiter-Glo luminescent cell viability assay; type: cell-based, human; details: HL60, 24 h, doses 0, 2, 10, 50, 250, 500 µM, p<0.05
Method in brief: as §1

THP-1 [3] = test: CellTiter-Glo luminescent cell viability assay; type: cell-based, human; details: THP-1, 24 h, doses 0, 2, 10, 50, 250, 500 µM, p<0.05
Method in brief: as §1

U937 [4] = test: CellTiter-Glo luminescent cell viability assay; type: cell-based, human; details: U937, 24 h, doses 0, 2, 10, 50, 250, 500 µM, p<0.05
Method in brief: as §1

[5] = system: non-tumor cord blood (CD34+) cells; test: CellTiter-Glo luminescent cell viability assay; type: cell-based; details: 24 h
Method in brief: as §1

JURKAT [6] = test: Cell cycle analysis, propidium iodide flow cytometry; type: cell-based, human; details: IC50 dose, 24 h, p<0.05
Method in brief: (§2)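 Seeded at 0.5 x 10^6 cells per well in 12-well plates and treated 24 h at the IC50 concentration of each test compound from CellTiter-Glo. Cells were pelleted (400 g, 5 min), PBS-washed and fixed in 80% ethanol overnight at -20 °C. Staining used 50 µg/mL PI plus RNase overnight at 4 °C.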

CCRF-CEM [7] = test: as above; type: cell-based, human; details: IC50 dose, 24 h, vehicle control G0/G1 = 41.9%
Method in brief: as §2

U937 [8] = test: as above; type: cell-based, human; details: U937, IC50 dose, 24 h; vehicle control G0/G1 = 44.03%
Method in brief: as §2

[9] = system: non-tumor progenitor cells (CD34+); test: Cell cycle analysis, propidium iodide flow cytometry; type: cell-based; details: 24 h, within the IC50 ranges used to treat the leukemic cell lines
JURKAT [10] = test: NucView caspase 3 activity assay by flow cytometry; type: cell-based, human; details: 24 h
Method in brief: (§3)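 Seeded at 0.5 x 10⁶ cells/well and treated 24 h, with series of 0–50 or 0–250 µM depending on compound. Normalized to vehicle (0% apoptosis). Mean ± STD, three independent experiments in triplicate. One-way ANOVA/Tukey, p<0.05. AP50 = concentration giving 50% apoptotic cells.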

CCRF-CEM [11] = test: NucView caspase 3 activity assay by flow cytometry; type: cell-based, human; details: 24 h
Method in brief: as §3

HL60 [12] = test: NucView caspase 3 activity assay by flow cytometry; type: cell-based, human
Method in brief: as §3

THP-1 [13] = test: NucView caspase 3 activity assay by flow cytometry; type: cell-based, human
Method in brief: as §3

K562 [14] = test: NucView caspase 3 activity assay by flow cytometry; type: cell-based, human
Method in brief: as §3

U937 [15] = test: NucView caspase 3 activity assay by flow cytometry; type: cell-based, human
Method in brief: as §3

non-tumor cells (CD34+) [16] = test: NucView caspase 3 activity assay by flow cytometry; type: cell-based; details: 24 h
HL60 [17] = test: Hoechst 33342 nuclear morphological analysis of apoptosis; type: cell-based; details: Homo sapiens, HL-60, 24 h, read-out: AP50 (50% induction of apoptosis), Hoechst 33342 staining (Hoe)
Method in brief: (§4)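 Seeded at 0.5 x 10⁶ cells/well in 12-well plates and treated 24 h. Cells were pelleted (400 g, 5 min, 4 °C), washed in PBS, fixed in 4% paraformaldehyde, cytospun, air-dried, then stained with 10 μg/ml Hoechst 33342 for 10 min in the dark. Fluorescence microscopy: 200 cells counted, scored by condensed/intense nuclei, shrinkage, blebbing and apoptotic bodies. % apoptotic nuclei calculated. AP50 = concentration giving 50% apoptotic cells.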

THP-1 [18] = test: as above; type: cell-based; details: Homo sapiens, THP-1, 24 h, read-out: AP50 (50% induction of apoptosis), Hoechst 33342 staining (Hoe)
Method in brief: as §4

K562 [19] = test: as above; type: cell-based; details: Homo sapiens, K562, 24 h, read-out: AP50 (50% induction of apoptosis), Hoechst 33342 staining (Hoe)
Method in brief: as §4

non-tumor cells (CD34+) [20] = test: Hoechst 33342 nuclear morphological analysis of apoptosis; type: cell-based; details: 24 h, read-out: AP50 (50% induction of apoptosis), Hoechst 33342 staining (Hoe)
Method in brief: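 CD34+ cells treated 24 h across the IC25–IC50 range, then pelleted (400 g, 4 °C) and fixed in 4% paraformaldehyde/PBS. Cytospins were air-dried and stained with 10 μg/ml Hoechst 33342 for 10 min in the dark, then viewed by fluorescence microscopy. 200 cells were scored per sample as % apoptotic nuclei (shrinkage, blebbing, chromatin condensation, apoptotic bodies). AP50 = concentration giving 50% apoptosis.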

For `O=C(O)c1cc(O)c2c(c1)C(=O)c1cccc(O)c1C2=O` [Rhein], which “The lowest dose of polyphenols at which there was a significant inhibition of cell proliferation compared to the vehicle control” value (CCRF-CEM [1]) is on record?
Its value is 50 µM.

What about the “The lowest dose of polyphenols at which there was a significant inhibition of cell proliferation compared to the vehicle control” value (MOLT-3) of the same compound?
The value was 50 µM.

What about the “The lowest dose of polyphenols at which there was a significant inhibition of cell proliferation compared to the vehicle control” value (HL60 [2]) of the same compound?
Its value is 50 µM.

What about the “The lowest dose of polyphenols at which there was a significant inhibition of cell proliferation compared to the vehicle control” value (THP-1 [3]) of the same compound?
Its value is 50 µM.

What about the “The lowest dose of polyphenols at which there was a significant inhibition of cell proliferation compared to the vehicle control” value (U937 [4]) of the same compound?
The value was 50 µM.

And the IC50 ([5]; read-out: IC50 (50% inhibition of cellular proliferation), CD34+ non-tumour control cells, 24 h treatment)?
The IC50 was 380 µM.

And the “The lowest dose of polyphenols at which there was a significant inhibition of cell proliferation compared to the vehicle control” value ([5]; CD34+ non-tumour control cells, doses 0, 2, 10, 50, 250, 500 µM, p<0.05)?
The value was 250 µM.

What about the “Phase of cell cycle accumulation” value (JURKAT [6]) of the same compound?
The value was “S-phase”.

What about the “Percentage of cells in G0/G1 phase of cell cycle (significant accumulation)” value (CCRF-CEM [7]) of the same compound?
The value was “G0/G1 =54%”.

And the “Percentage of cells in G0/G1 phase of cell cycle (significant accumulation)” value (U937 [8])?
The value was “G0/G1 =55%”.

What about the “Cell cycle arrest in non-tumour control cells” value [9] of the same compound?
Its value is “No Arrest <50µM”.

And the EC50 (JURKAT [10]; Homo sapiens, Jurkat, read-out: AP50 (50% induction of apoptosis), Caspase 3 activity assay (C3))?
The EC50 was > 250 µM.

And the “The lowest dose of polyphenols at which there was a significant induction of apoptosis compared to the vehicle control” value (JURKAT [10]; JURKAT, caspase 3 activity, p<0.05)?
The value was 50 µM.

And the EC50 (CCRF-CEM [11]; Homo sapiens, read-out: AP50 (50% induction of apoptosis), Caspase 3 activity assay (C3))?
The EC50 was 200 µM.

And the “The lowest dose of polyphenols at which there was a significant induction of apoptosis compared to the vehicle control” value (CCRF-CEM [11]; caspase 3 activity, p<0.05)?
Its value is 50 µM.

And the “The lowest dose of polyphenols at which there was a significant induction of apoptosis compared to the vehicle control” value (HL60 [12]; HL60, caspase 3 activity, 24 h, p<0.05)?
Its value is 50 µM.

What about the EC50 (HL60 [12]; Homo sapiens, HL-60, 24 h, read-out: AP50 (50% induction of apoptosis), Caspase 3 activity assay (C3)) of the same compound?
Its EC50 is > 250 µM.

What about the EC50 (THP-1 [13]; Homo sapiens, THP-1, 24 h, read-out: AP50 (50% induction of apoptosis), Caspase 3 activity assay (C3)) of the same compound?
Its EC50 is 50 µM.

What about the “The lowest dose of polyphenols at which there was a significant induction of apoptosis compared to the vehicle control” value (THP-1 [13]; THP-1, caspase 3 activity, 24 h, p<0.05) of the same compound?
The value was 50 µM.

And the EC50 (K562 [14]; Homo sapiens, K562, 24 h, read-out: AP50 (50% induction of apoptosis), Caspase 3 activity assay (C3))?
Its EC50 is > 250 µM.

What about the “The lowest dose of polyphenols at which there was a significant induction of apoptosis compared to the vehicle control” value (K562 [14]; K562, caspase 3 activity, 24 h, p<0.05) of the same compound?
Its value is 50 µM.

What about the EC50 (U937 [15]; Homo sapiens, U-937, 24 h, read-out: AP50 (50% induction of apoptosis), Caspase 3 activity assay (C3)) of the same compound?
Its EC50 is 60 µM.

What about the “The lowest dose of polyphenols at which there was a significant induction of apoptosis compared to the vehicle control” value (U937 [15]; U937, caspase 3 activity, 24 h, p<0.05) of the same compound?
The value was 50 µM.

What about the EC50 (non-tumor cells (CD34+) [16]; read-out: AP50 (50% induction of apoptosis), Caspase 3 activity assay (C3)) of the same compound?
Its EC50 is > 250 µM.

What about the “The lowest dose of polyphenols at which there was a significant induction of apoptosis compared to the vehicle control” value (non-tumor cells (CD34+) [16]; CD34+ non-tumour control cells, caspase 3 activity, p<0.05) of the same compound?
The value was 50 µM.

What about the EC50 (HL60 [17]) of the same compound?
Its EC50 is > 500 µM.

And the EC50 (THP-1 [18])?
The EC50 was 60 µM.

And the EC50 (K562 [19])?
The EC50 was > 500 µM.

And the EC50 (non-tumor cells (CD34+) [20])?
The EC50 was > 500 µM.
